System: HUVEC
Experiment: In vitro morphogenesis assay on HUVEC plated on Matrigel, VEGF-stimulated
Assay type: cell-based, Human
Conditions: 5 h incubation
Method in brief: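 HUVEC (passages 2–10) were maintained at 37 °C, 5% CO2 in medium with 2% FBS and growth factors. 2.5×10^4 cells were seeded on pre-polymerized Matrigel and incubated for 5 h at 37 °C with or without test compound, under VEGF 10 ng mL−1 stimulation. Networks were imaged by phase contrast and scored as total branch length in pixels, with open ramifications counted as branches. Data were normalized to VEGF alone and given as mean±S.D. of 4–10 experiments, with a two-tailed paired Student's t test.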

| Substance | VEGF-induced morphogenesis, % of VEGF alone (1 μM, VEGF 10 ng mL−1, length of branches, p>0.05) | effect on new capillary network formation induced by VEGF165 (in words) (VEGF165 10 ng mL−1) |
| --- | --- | --- |
| Ac-KQMYLELGYATIKWL-NH2 [Compound 14, Ac-Lys-Gln-Met-Tyr-Leu-Glu-Leu-Gly-Tyr-Ala-Thr-Ile-Lys-Trp-Leu-amide] | 82 %±21% | – |
| cyclo[DKP-RGD] [Compound 1] | – | markedly decreased |
